ChEMBL document CHEMBL4138280, “Ribocyclophanes A-E, Glycosylated Cyclophanes with Antiproliferative Activity from Two Cultured Terrestrial Cyanobacteria” (J Nat Prod, 2018)
One block for each molecule: values may come before it. Calls of active or inactive are those of the source. The rule behind the calls is not given here.

Legend:
[1] = tested on: MDA-MB-435; assay: Antiproliferative activity against human MDA-MB-435 cells at 0.04 to 25 ug/ml after 96 hrs by CellTiter 96 AQueous one solution cell proliferation assay
[2] = tested on: MDA-MB-231; assay: Antiproliferative activity against human MDA-MB-231 cells at 0.04 to 25 ug/ml after 96 hrs by CellTiter 96 AQueous one solution cell proliferation assay
[3] = tested on: MDA-MB-435; assay: Antiproliferative activity against human MDA-MB-435 cells assessed as viable cells at 1 ng/ml after 96 hrs by CellTiter 96 AQueous one solution cell proliferation assay relative to control; format: functional; details: MDA-MB-435, 96 h, read-out: Activity
[4] = tested on: MDA-MB-231; assay: Antiproliferative activity against human MDA-MB-231 cells at 25 ug/ml after 96 hrs by CellTiter 96 AQueous one solution cell proliferation assay
[5] = tested on: MDA-MB-435; assay: Antiproliferative activity against human MDA-MB-435 cells at 25 ug/ml after 96 hrs by CellTiter 96 AQueous one solution cell proliferation assay
[6] = tested on: MDA-MB-231; assay: Antiproliferative activity against human MDA-MB-231 cells after 96 hrs by CellTiter 96 AQueous one solution cell proliferation assay; format: functional, cell-based; details: MDA-MB-231, 96 h
Outline: (§1)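 Cells kept in RPMI 1640 with 10% FBS, penicillin (100 units/mL) and streptomycin (100 μg/mL) at 37 °C, 5% CO₂. Log-phase cells were trypsinized and seeded at 5000 per well, then left overnight. DMSO solutions were serially diluted and added at 25, 5.0, 1.0, 0.2 and 0.04 μg/mL for 96 h at 37 °C. Viability was read by absorbance as percent viable cells versus solvent control.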

[7] = tested on: MDA-MB-435; assay: Antiproliferative activity against human MDA-MB-435 cells after 96 hrs by CellTiter 96 AQueous one solution cell proliferation assay; format: functional, cell-based; details: MDA-MB-435, 96 h
Outline: as §1

SMILES: CCCC[C@H]1CCCC[C@H](C)[C@@H](O)c2cc(O)c(c(O)c2)[C@@H](CCCC)CCCC[C@H](C)[C@@H](O[C@@H]2OC[C@@H](O)[C@@H](O)[C@H]2O)c2cc(O)c1c(O)c2
Activity [1]: Active
Activity [2]: Active

SMILES: CC[C@]1(O)C[C@@H]2CN(CCc3c([nH]c4ccccc34)[C@@](C(=O)OC)(c3cc4c(cc3OC)N(C)[C@H]3[C@@](O)(C(=O)OC)[C@H](OC(C)=O)[C@]5(CC)C=CCN6CC[C@]43[C@@H]65)C2)C1 [VINBLASTINE]
viability at 0.001 µg/mL [3]: 49%

SMILES: CCCCC(Cl)CCCC[C@H](C)[C@@H](O[C@@H]1OC[C@@H](O)[C@@H](O)[C@H]1O)c1cc(O)c([C@@H](CCCC)CCCC[C@H](C)[C@@H](OC(C)=O)c2cc(O)cc(O)c2)c(O)c1 (stereo partly drawn)
Activity [4]: inactive
Activity [5]: inactive

SMILES: CCCC[C@H]1CCCC[C@H](C)[C@@H](O[C@@H]2OC[C@@H](O)[C@@H](O)[C@H]2O)c2cc(O)c(c(O)c2)[C@@H](CCCC)CCCC[C@H](C)[C@@H](O[C@@H]2OC[C@@H](O)[C@@H](O)[C@H]2O)c2cc(O)c1c(O)c2
Activity [1]: Active
Activity [2]: Active

IC50 [6]: 0.8 µM
IC50 [7]: 0.6 µM
SMILES: CCCC[C@H]1CCCC[C@H](C)[C@@H](OC(C)=O)c2cc(O)c(c(O)c2)[C@@H](CCCC)CCCC[C@H](C)[C@@H](O[C@@H]2OC[C@@H](O)[C@@H](O)[C@H]2O)c2cc(O)c1c(O)c2

IC50 [6]: 1.2 µM
IC50 [7]: 1.3 µM
SMILES: CCCC[C@H]1CCCC[C@H](C)Cc2cc(O)c(c(O)c2)[C@@H](CCCC)CCCC[C@H](C)[C@@H](O[C@@H]2OC[C@@H](O)[C@@H](O)[C@H]2O)c2cc(O)c1c(O)c2

SMILES: CCCC[C@H]1CCCC[C@H](C)[C@@H](OC(C)=O)c2cc(O)c(c(O)c2)[C@@H](CCCC)CCCC[C@H](C)[C@@H](OC(C)=O)c2cc(O)c1c(O)c2
Activity [1]: Active
Activity [2]: Active
